In ChEMBL document CHEMBL1124186, “Synthesis and evaluation of tylosin-related macrolides modified at the aldehyde function: a new series of orally effective antibiotics” (1988):
Values after ≈ are worked out from the molar mass of the structure shown.

What was measured:
Streptococcus pyogenes [1] = experiment: Effective dose against Streptococcus pyogenes C203 when administered sc; assay type: functional
Outline: (§1)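 Mouse protection test: infected mice were dosed twice, at 1 and 5 h postinfection, either subcutaneously or orally. […] The result is expressed as ED50 in mg/kg × 2.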

Staphylococcus aureus [2] = experiment: In vitro antimicrobial activity against aerobic bacteria Staphylococcus aureus 513E; assay type: functional
Streptococcus [3] = experiment: In vitro antimicrobial activity against aerobic bacteria Streptococcus D 2041; assay type: functional
Clostridium septicum = experiment: In vitro antimicrobial activity against anaerobic bacteria clostridium septicum 1128; assay type: functional
[4] = tested on: Bacteroides thetaiotaomicron; experiment: In vitro antimicrobial activity against anaerobic bacteria bacteroides thetaiotaomicron 1438; assay type: functional
Haemophilus influenzae [5] = experiment: In vitro antimicrobial activity against aerobic bacteria Haemophilus influenzae 76; assay type: functional
Bacteroides fragilis [6] = experiment: In vitro antimicrobial activity against anaerobic bacteria bacteroides fragilis 111; assay type: functional
Chlamydia trachomatis = experiment: In vitro antimicrobial activity against chlamydia trachomatis.; assay type: functional
Streptococcus [7] = experiment: In vitro antimicrobial activity against aerobic bacteria Streptococcus G Kruder; assay type: functional; details: Streptococcus; read-out: MIC
[8] = In vitro antimicrobial activity against anaerobic bacteria peptostreptococcus intermedius 1264; assay type: functional
Streptococcus pneumoniae [9] = experiment: In vitro antimicrobial activity against aerobic bacteria Streptococcus pneumoniae B1-438; assay type: functional, streptococcus pneum
Anaerococcus prevotii = experiment: In vitro antimicrobial activity against anaerobic bacteria peptococcus prevoti 1281; assay type: functional
Streptococcus viridans = experiment: In vitro antimicrobial activity against aerobic bacteria Streptococcus viridans 9943; assay type: functional
Streptococcus [10] = experiment: In vitro antimicrobial activity against aerobic bacteria Streptococcus D 9960; assay type: functional
Eikenella corrodens = experiment: In vitro antimicrobial activity against anaerobic bacteria bacteroides corrodens 1874; assay type: functional
Staphylococcus aureus [11] = experiment: In vitro antimicrobial activity against Staphylococcus aureus X1; assay type: functional
[12] = tested on: Haemophilus parainfluenzae; experiment: In vitro antimicrobial activity against aerobic bacteria Haemophilus parainfluenzae 9796; assay type: functional
[13] = tested on: Staphylococcus epidermidis; experiment: In vitro antimicrobial activity against Staphylococcus epidermidis EPI1; assay type: functional
Collinsella aerofaciens = experiment: In vitro antimicrobial activity against anaerobic bacteria aerofaciens 1235; assay type: functional
[14] = tested on: Peptostreptococcus anaerobius; experiment: In vitro antimicrobial activity against anaerobic bacteria eubacterium peptostreptococcus anaerobius 1428,; assay type: functional
Haemophilus influenzae [15] = experiment: In vitro antimicrobial activity against aerobic bacteria Haemophilus influenzae MX366,; assay type: functional
Streptococcus sanguinis = experiment: In vitro antimicrobial activity against aerobic bacteria Streptococcus sanguis MX132; assay type: functional
Streptococcus pyogenes [16] = experiment: Antimicrobial activity against Streptococcus pyogenes C203; assay type: functional
Streptococcus [17] = experiment: In vitro antimicrobial activity against aerobic bacteria Streptococcus C 24; assay type: functional
Streptococcus pyogenes [18] = experiment: In vitro antimicrobial activity against Streptococcus pyogenes C203; assay type: functional
Streptococcus pneumoniae [19] = experiment: In vitro antimicrobial activity against Streptococcus pneumoniae; assay type: functional
Fusobacterium = experiment: In vitro antimicrobial activity against anaerobic bacteria fusobacterium symbiosum 1470; assay type: functional
Enterococcus faecium = experiment: In vitro antimicrobial activity against Streptococcus faecium X66; assay type: functional, streptococcus fae-cium
Streptococcus [20] = experiment: In vitro antimicrobial activity against aerobic bacteria Streptococcus B 5; assay type: functional
[21] = tested on: Staphylococcus epidermidis; experiment: In vitro antimicrobial activity against aerobic bacteria Streptococcus epi 222; assay type: functional
Streptococcus pyogenes [22] = experiment: In vivo effective dose against experimental infections in rodent caused by Streptococcus pyogenes C203 when administered orally; assay type: functional; details: po
Staphylococcus aureus [23] = experiment: In vitro antimicrobial activity against aerobic bacteria Staphylococcus aureus X400; assay type: functional
Staphylococcus aureus [24] = experiment: In vitro antimicrobial activity against aerobic bacteria Staphylococcus aureus V41; assay type: functional
Streptococcus pyogenes [25] = experiment: Effective dose against Streptococcus pyogenes administered orally; assay type: functional; details: po; outline: as §1
Streptococcus [26] = experiment: In vitro antimicrobial activity against aerobic bacteria Streptococcus D 8043; assay type: functional
Streptococcus pyogenes [27] = experiment: In vivo effective dose against experimental infections in rodent caused by Streptococcus pyogenes C203 when administered sc; assay type: functional
[28] = tested on: Peptoniphilus asaccharolyticus; experiment: In vitro antimicrobial activity against anaerobic bacteria peptococcus asaccharolyticus 1302; assay type: functional
Bacteroides fragilis [29] = experiment: In vitro antimicrobial activity against anaerobic bacteria bacteroides fragilis 1877; assay type: functional
Haemophilus influenzae [30] = experiment: In vitro antimicrobial activity against aerobic bacteria Haemophilus influenzae 465; assay type: functional
Streptococcus [31] = experiment: In vitro antimicrobial activity against aerobic bacteria Streptococcus B 8; assay type: functional
[32] = tested on: Prevotella melaninogenica; experiment: In vitro antimicrobial activity against anaerobic bacteria bacteroides melaninogenicus 2736; assay type: functional
Cutibacterium acnes = experiment: In vitro antimicrobial activity against anaerobic bacteria propionibacterium acnes 79; assay type: functional
Clostridium perfringens = experiment: In vitro antimicrobial activity against anaerobic bacteria clostridium perfringens 81,; assay type: functional
Staphylococcus aureus [33] = experiment: In vitro antimicrobial activity against aerobic bacteria Staphylococcus aureus V135; assay type: functional
Bacteroides fragilis [34] = experiment: In vitro antimicrobial activity against anaerobic bacteria bacteroides fragilis 1936B,; assay type: functional
Clostridioides difficile = experiment: In vitro antimicrobial activity against anaerobic bacteria Clostridium difficile 2994; assay type: functional
[35] = tested on: Prevotella melaninogenica; experiment: In vitro antimicrobial activity against anaerobic bacteria bacteroides melaninogenicus 1856,; assay type: functional
Staphylococcus aureus [36] = experiment: In vitro antimicrobial activity against aerobic bacteria Staphylococcus aureus V140,; assay type: functional
Phocaeicola vulgatus = experiment: In vitro antimicrobial activity against anaerobic bacteria bacteroides vulgatus 1211; assay type: functional
Haemophilus influenzae [37] = experiment: In vitro antimicrobial activity against Haemophilus influenzae.; assay type: functional
[38] = tested on: Fusobacterium necrophorum; experiment: In vitro antimicrobial activity against anaerobic bacteria usobacterium necrophorum 6054A; assay type: functional
[39] = tested on: Staphylococcus epidermidis; experiment: In vitro antimicrobial activity against aerobic bacteria Streptococcus epi 270; assay type: functional

CC[C@H]1OC(=O)C[C@@H](O)[C@H](C)[C@@H](O[C@@H]2O[C@H](C)[C@@H](O[C@H]3C[C@@](C)(O)[C@@H](O)[C@H](C)O3)[C@H](N(C)C)[C@H]2O)[C@@H](CC=O)C[C@@H](C)C(=O)/C=C/C(C)=C/[C@@H]1CO[C@@H]1O[C@H](C)[C@@H](O)[C@@H](OC)[C@H]1OC [TYLOSIN]
ED50 (Streptococcus pyogenes [1]): 0.5 mg/kg | MIC (Staphylococcus aureus [2]): 1 µg/mL (≈ 1.09 µM) | MIC (Streptococcus [3]): 1 µg/mL (≈ 1.09 µM) | MIC (Clostridium septicum): 0.5 µg/mL (≈ 0.546 µM) | MIC [4]: 1 µg/mL (≈ 1.09 µM) | MIC (Haemophilus influenzae [5]): 16 µg/mL (≈ 17.5 µM) | MIC (Bacteroides fragilis [6]): 0.5 µg/mL (≈ 0.546 µM) | MIC (Chlamydia trachomatis): 0.25 µg/mL (≈ 0.273 µM) | MIC (Streptococcus [7]): 0.25 µg/mL (≈ 0.273 µM) | MIC [8]: 0.5 µg/mL (≈ 0.546 µM) | MIC (Streptococcus pneumoniae [9]): > 128 µg/mL | MIC (Anaerococcus prevotii): 8 µg/mL (≈ 8.73 µM) | MIC (Streptococcus viridans): > 128 µg/mL | MIC (Streptococcus [10]): 1 µg/mL (≈ 1.09 µM) | MIC (Eikenella corrodens): 1 µg/mL (≈ 1.09 µM) | MIC (Staphylococcus aureus [11]): 0.5 µg/mL (≈ 0.546 µM) | MIC [12]: 16 µg/mL (≈ 17.5 µM) | MIC [13]: 1 µg/mL (≈ 1.09 µM) | MIC (Collinsella aerofaciens): 0.12 µg/mL (≈ 0.131 µM) | MIC [14]: 8 µg/mL (≈ 8.73 µM) | MIC (Haemophilus influenzae [15]): 16 µg/mL (≈ 17.5 µM) | MIC (Streptococcus sanguinis): 0.5 µg/mL (≈ 0.546 µM) | MIC (Streptococcus pyogenes [16]): 0.25 µg/mL (≈ 0.273 µM) | MIC (Streptococcus [17]): 0.25 µg/mL (≈ 0.273 µM) | MIC (Streptococcus pyogenes [18]): 0.25 µg/mL (≈ 0.273 µM) | MIC (Streptococcus pneumoniae [19]): 0.25 µg/mL (≈ 0.273 µM) | MIC (Fusobacterium): < 0.03 µg/mL | MIC (Enterococcus faecium): 2 µg/mL (≈ 2.18 µM) | MIC (Streptococcus [20]): 1 µg/mL (≈ 1.09 µM) | MIC [21]: 0.25 µg/mL (≈ 0.273 µM) | ED50 (Streptococcus pyogenes [22]): 42 mg/kg | MIC (Staphylococcus aureus [23]): 1 µg/mL (≈ 1.09 µM) | MIC (Staphylococcus aureus [24]): 1 µg/mL (≈ 1.09 µM) | ED50 (Streptococcus pyogenes [25]): 0.5 mg/kg | MIC (Streptococcus [26]): 1 µg/mL (≈ 1.09 µM) | ED50 (Streptococcus pyogenes [27]): 1.3 mg/kg | MIC [28]: 0.06 µg/mL (≈ 0.0655 µM) | MIC (Bacteroides fragilis [29]): 1 µg/mL (≈ 1.09 µM) | MIC (Haemophilus influenzae [30]): 32 µg/mL (≈ 34.9 µM) | MIC (Streptococcus [31]): 1 µg/mL (≈ 1.09 µM) | MIC [32]: < 0.03 µg/mL | MIC (Cutibacterium acnes): 0.5 µg/mL (≈ 0.546 µM) | MIC (Clostridium perfringens): 0.25 µg/mL (≈ 0.273 µM) | MIC (Staphylococcus aureus [33]): 1 µg/mL (≈ 1.09 µM) | MIC (Bacteroides fragilis [34]): 1 µg/mL (≈ 1.09 µM) | MIC (Clostridioides difficile): 1 µg/mL (≈ 1.09 µM) | MIC [35]: 0.25 µg/mL (≈ 0.273 µM) | MIC (Staphylococcus aureus [36]): 1 µg/mL (≈ 1.09 µM) | MIC (Phocaeicola vulgatus): 1 µg/mL (≈ 1.09 µM) | MIC (Haemophilus influenzae [37]): 16 µg/mL (≈ 17.5 µM) | MIC [38]: 0.5 µg/mL (≈ 0.546 µM) | MIC [39]: > 128 µg/mL
